Screening results (PubChem BioAssay)
Yeast life ext: extends the lifespan of yeast | S. cerevisiae growth with nicotinamide, OD615; deaD strain in restrictive glucose medium | inhibition of the nicotinamide effect, % at 10 µM | 130,000 compounds, 0.68% hits;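 active = inhibition above a set limit, placed 3 SD over the median of all compounds, cut at about 26% in these data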;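 also: 0% = nicotinamide-treated wells and 100% = cells grown without nicotinamide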
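Test system: DeaD-strain S. cerevisiae / Buffer or medium: restrictive glucose medium / Also added: nicotinamide 1.5 mM / Doses: one concentration, 10 µM, DMSO 0.25% / Schedule: 48 h at 30 °C / Signal: OD615 measurement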
WT yeast gro inh: growth inhibition of WT yeast, mitochondrial fusion screen; 190,000 compounds, 2.1% hits; mitochondrial fusion phenotypic screen, WT strain; inhibition, % at 10 µM; in the data active = inhibition above about 58%; tested in S. cerevisiae
RAM inhibit: blocks the yeast RAM network | S. cerevisiae dse1pr::URA3 reporter, 5-FOA growth OD615, 2 d; analog-sensitive cbk1-as2 kinase mutant strain | inhibition, % at 50 µM | 190,000 compounds, 1.8% hits;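 active = inhibition above a set limit, 3 SD over mean compound inhibition, cut at about 8.4% in these data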;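 also: 0% = DMSO-only wells with no growth and 100% = 10 µM 1-NA-PP1 full growth; inhibition rescues growth on 5-FOA so higher OD means more RAM inhibition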
BB579 growth dn: chemicals that inhibit yeast BB579 growth in restrictive medium (lifespan-shortening candidates); 140,000 compounds, 0.51% hits; inhibition, % at 10 µM; S. cerevisiae BB579 growth, OD615, 48 h;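 active = inhibition above a set limit, 3 SD over the mean compound inhibition, cut at about 44% in these data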
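Material: Saccharomyces cerevisiae DeaD strain BB579, replicative lifespan model yeast; buffer or medium: CSMM-D restrictive synthetic medium containing dextrose (glucose); compound: 10 µM single dose, DMSO 0.25%; timing: 48 h compound exposure at 30 °C after 4 h preincubation; signal: turbidity as optical density at 615 nm; benchmarks: positive control amphotericin B 10 µg/mL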
Starred values were filed as active, the others as inactive; x = no result given. Only some compounds are listed: those with a hit (about 4.3% of all), similar ones and a draw of the others.

SMILES	Yeast life ext	WT yeast gro inh	RAM inhibit	BB579 growth dn
COc1ccc(COc2cc(-c3cccc(OC)c3)nc3ccc(NC(=O)c4ccc(C)cc4)cc23)cc1	3	-6	8.6*	-39
O=C(C[n+]1ccc(C(=O)NCc2ccccc2)cc1)c1ccc(OC(F)F)cc1	x	-1	0	x
CCN1/C(=C\c2ccc3cc(C)ccc3[n+]2CC)Sc2cc(C)c(C)cc21	x	88*	-1	x
Cc1cc(SCC(=O)OCC(=O)NCc2ccc3c(c2)OCO3)c(C)cc1Br	-1	-3	11*	-16
COc1ccccc1N(C)S(=O)(=O)c1ccc(Cl)c(C(=O)OCc2c(C)noc2C)c1	x	20	11*	x
C/C(=N\NC(=S)NCc1ccccc1)c1ccccc1	-2	62*	0	-21
CCCCCc1nc2sc3c(c2c(=O)n1NC(=O)c1ccc([N+](=O)[O-])cc1)CC(C)(C)OC3	-1	80*	3	-17
COc1cc(OC)cc(-c2nc(-c3cccs3)no2)c1	x	-8	9.8*	x
CCOc1ccc2nc(NCCNC(=O)Nc3cccc(C)c3)c(C#N)cc2c1	-14	22	3	-27
O=C(OCn1ncc(Cl)c(Cl)c1=O)c1cccc(C(F)(F)F)c1	-13	5	3	62*
CC1CN(c2nc3ccccn3c(=O)c2C=O)CC(C)O1 (centres undefined)	x	-2	0	x
CC(C)(C)C(=O)Nc1ccnc(-c2cccnc2)n1	-14	73*	-1	-27
COc1ccccc1N(CC(O)Cn1ccnc1C)S(=O)(=O)c1ccc(C)cc1 (centres undefined)	x	-18	2	x
COCCNC(=O)/C(C#N)=C/C(C)=C/c1ccccc1	-1	1	1	-15
Cc1sc2nc(C3CC3)nc(SCC(=O)N3CCCc4ccccc43)c2c1C	-7	38	9.2*	-6
CC1=C(OC(=O)C(C)(C)C)C(C)(C)C(c2ccccc2)OC1=O (centres undefined)	9	-1	4	-24
CC1C/C(=C/c2ccccn2)C(=O)/C(=C/c2ccccn2)C1 (centres undefined)	x	87*	5	x
O=C(c1ccc(F)cc1)c1c[nH]c(C(=O)NCCCN2CCOCC2)c1	-3	4	1	-25
c1ccc(-c2nnnc3ccccc23)cc1	-1	-3	3	-13
Cc1cc(C)c(C#N)c(SCc2nnc(-c3ccccc3[N+](=O)[O-])o2)n1	x	19	11*	x
COc1ccc(OCCN(C)Cc2ccccc2)cc1	-9	11	1	5
CC(Sc1nc(-c2ccc(F)cc2)cs1)C(=O)Nc1ccc(Cl)cn1 (centres undefined)	2	22	10*	-26
O=C1CSC(c2ccccn2)N1c1ccc(F)cc1F (centres undefined)	x	-5	1	x
O=C1/C(=C/c2ccccn2)COc2ccccc21	x	-10	-1	x
N#CC(c1ccc(Cl)cc1)c1ccc2c(C(F)(F)F)cc(C(F)(F)F)nc2n1 (centres undefined)	-11	85*	1	31
SMILES	Yeast life ext	WT yeast gro inh	RAM inhibit	BB579 growth dn
CCOc1ccc(OCCOCCn2ccnc2)cc1	-7	x	1	5
Cc1ccc2nc3c(nc2c1)-c1ccccc1C3=O	-9	39	3	59*
Cc1nn(-c2ccccc2)c(Cl)c1/C=C1\SC(=S)N(C)C1=O	-3	-7	8.4*	-21
Cn1nc(C(=O)Nc2c(-c3ccccc3)nc3sccn23)c2ccccc2c1=O	2	1	9.2*	-22
CCOC(=O)/C(=C\c1ccc(OC(F)F)cc1)C1=Nn2c(nnc2-c2ccc(Cl)cc2)SC1	-1	71*	3	2
CCOc1ccccc1NC(=O)CCn1cccc1	x	-11	1	x
CN1/C(=C\C(=O)Nc2cccc(Cl)c2)C(C)(C)c2ccccc21	-6	78*	1	-24
COc1ccc2[nH]c(=O)c(CN(Cc3ccco3)Cc3nnnn3Cc3ccccc3)cc2c1	-7	21	9.7*	-28
Cc1ccc(S(=O)(=O)N2CCC(=O)N(C(COCc3ccc(Cl)cc3)Cc3ccccc3)CC2)cc1 (centres undefined)	5	27	8	-37
O=C(CSc1ncnc2c1oc1ccccc12)OCc1ccccc1	-8	5	8.8*	-71
Cc1ccc(S(=O)(=O)c2nnn3c2nc(Nc2cccc(C)c2)c2ccccc23)cc1	2	1	5	-23
CCOC(=O)CSc1nc2cc(S(=O)(=O)Nc3ccccc3OC)ccc2o1	-5	9	3	-33
C=CCn1c(C)cc(C(=O)CSc2nnc(NC(C)C)s2)c1C	-6	-43	0	-54
